Assay results pooled from the literature.
Target: Aurora kinase B (AURKB, Homo sapiens, UniProt Q96GD4)

| SMILES | assay | conditions | remaining binding [%] |
| --- | --- | --- | --- |
| Cc1cnc(Nc2ccc(C(=O)N3CCC(N4CCCC4)CC3)cc2)nc1-c1cc2ccccc2s1 | binding, competition with immobilised ligand | 1 µM | 6.8 |
| CSc1cccnc1N1CCN(Cc2nc3ccccc3[nH]2)CC1 | cell-free assay, competition with immobilised ligand | 1 µM | 67 |
| CNC(=O)[C@@H]1CC[C@@H](n2c(-c3ccc4cnccc4c3)nc3ccc(C(=O)NCc4cccc(C(N)=O)c4)cc32)C1 | binding, competition with immobilised ligand | 1 µM | 95 |
| c1cncc(-c2cccc(Nc3nccc(NC4CCCCC4)n3)c2)c1 | binding, competition with immobilised ligand | 10 µM | 23 |
| O=C(NCCCN1CCOCC1)c1ccc(Nc2ncc(Cl)c(-c3ccc(Cl)s3)n2)cc1 | binding, competition with immobilised ligand | 1 µM | 15 |
| COc1cnc(Nc2cccc(S(N)(=O)=O)c2)nc1N1CCN(c2ccccc2)CC1 | binding, competition with immobilised ligand | 1 µM | 89 |
| O=C(NCc1ncc(C(F)(F)F)cc1Cl)c1ccc2c(c1)C1(CCS(=O)(=O)CC1)[C@@H](C1CC1)N2S(=O)(=O)c1ccc(F)cc1 | cell-free assay, competition with immobilised ligand | 1 µM | 66 |
| FC(F)(F)Oc1cccc(-c2cnc3ccc(-c4ccncc4)nn23)c1 | cell-free assay, competition with immobilised ligand | 5 µM | 73 |
| O=C(Nc1c[nH]nc1C(=O)NC1CCNCC1)c1cc(F)cc(F)c1 | binding, competition with immobilised ligand | 1 µM | 78 |
| CCN1CCN(Cc2ccc(C(=O)Nc3ccc(C)c(Oc4ccc5c(c4)CC(=O)N5)c3)cc2C(F)(F)F)CC1 | binding, competition with immobilised ligand | 1 µM | 100 |
| C[C@@H]1CN(c2ccc3ncc(-c4ccc5[nH]nc(C6CC6)c5c4)n3n2)C[C@H](C)O1 | binding, competition with immobilised ligand | 0.5 µM | 82 |
| C[C@H]1CCN(c2nccc(-c3cnn4ncccc34)n2)C1 | binding | 1 µM | 70 |
| CC(=O)N1CCC(c2ccc(C(=O)NC3=NCCN3)cc2C(F)(F)F)CC1 | cell-free assay, competition with immobilised ligand | 1 µM | 100 |
| COc1cc(C(=O)N2CCC(N3CCN(C)CC3)CC2)ccc1Nc1ncc2c(n1)N(C)c1ccccc1C(=O)N2C | binding, competition with immobilised ligand | 10 µM | 38 |
| CN(CCCC(F)(F)F)c1nccc(-c2cnn3ncccc23)n1 | binding | 1 µM | 98 |
| Cc1c(C(=O)O)cc(-c2ccc(C3CCNCC3)cc2)c2ccc(-c3ccc(C(F)(F)F)cc3)cc12 | cell-free assay, competition with immobilised ligand | 1 µM | 100 |
| COc1ncc2cc3ccccc3nc2c1C#N | cell-free assay, competition with immobilised ligand | 5 µM | 94 |
| O=C1CCc2cc(Nc3cc(OC4CCOCC4)c([N+](=O)[O-])cc3Cl)ccc2N1 | cell-free assay, competition with immobilised ligand | 1 µM | 86 |
| N[C@H]1CCN(c2nccc(-c3cnn4ncccc34)n2)C1 | binding | 1 µM | 77 |
| CNC(=O)Nc1ccc2c(c1)CC[C@@]21OC(=O)N(CC(=O)N(Cc2ccc(F)cc2)[C@@H](C)C(F)(F)F)C1=O | cell-free assay, competition with immobilised ligand | 1 µM | 86 |
| O=C(NCCCN1CCOCC1)c1ccc(Nc2nccc(-c3cc4ccccc4s3)n2)cc1 | binding, competition with immobilised ligand | 1 µM | 48 |
| F[C@@H]1CCN(c2nccc(-c3cnn4ncccc34)n2)C1 | binding | 1 µM | 100 |
| CN([C@@H]1CCc2c(CC(=O)O)c3cc(S(C)(=O)=O)ccc3n2C1)S(=O)(=O)c1ccc(F)cc1 | cell-free assay, competition with immobilised ligand | 1 µM | 83 |
